Reference: ChEMBL document CHEMBL1667836, “Synthesis of egonol derivatives and their antimicrobial activities” (2011)
Values after ≈ are worked out from the molar mass of the structure shown. Active and inactive are the calls of the source. The rule behind the calls is not given here.

What was measured:
Format in all cases: functional
[1] = test system: Staphylococcus aureus; assay: Antimicrobial activity against Staphylococcus aureus ATCC 29213 by MHB method
Summary of the method: (§1)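 Broth-based MIC assay in Mueller Hinton broth. Test compounds were supplied from stock solutions in DMSO. The read-out was the minimum inhibitory concentration determined for each compound against each strain.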

[2] = test system: Bacillus subtilis; assay: Antimicrobial activity against Bacillus subtilis ATCC 6633 by MHB method; summary of the method: as §1
[3] = test system: Candida albicans; assay: Antimicrobial activity against Candida albicans ATCC 10231 by MHB method; summary of the method: as §1
[4] = test system: Escherichia coli; assay: Antimicrobial activity against Escherichia coli ATCC 8739 by MHB method; summary of the method: as §1

SMILES | MIC [1] | MIC [2] | MIC [3] | MIC [4]
COc1cc(CCCOC(=O)CCl)cc2cc(-c3ccc4c(c3)OCO4)oc12 | inactive | inactive | 100 µg/mL (≈ 248 µM) | inactive
COc1cc(CC/C=N/OC(=O)CCl)cc2cc(-c3ccc4c(c3)OCO4)oc12 | inactive | inactive | 25 µg/mL (≈ 60.1 µM) | 800 µg/mL (≈ 1920 µM)
COc1cc(CCCOC(C)=O)cc2cc(-c3ccc4c(c3)OCO4)oc12 [EGONOL ACETATE] | inactive | inactive | 200 µg/mL | inactive
COc1cc(CCCOC(=O)CN2CCOCC2)cc2cc(-c3ccc4c(c3)OCO4)oc12 | inactive | inactive | inactive | 800 µg/mL (≈ 1760 µM)
COc1cc(CCCN2CCOCC2)cc2cc(-c3ccc4c(c3)OCO4)oc12 | 200 µg/mL (≈ 506 µM) | inactive | 25 µg/mL (≈ 63.2 µM) | inactive
COc1cc(CCCO)cc2cc(-c3ccc4c(c3)OCO4)oc12 [EGONOL] | 800 µg/mL (≈ 2450 µM) | 800 µg/mL (≈ 2450 µM) | 25 µg/mL (≈ 76.6 µM) | 800 µg/mL (≈ 2450 µM)
COc1ccc(-c2cc3cc(CCCOC(=O)CCl)cc(OC)c3o2)cc1OC | 400 µg/mL (≈ 955 µM) | 400 µg/mL (≈ 955 µM) | 200 µg/mL (≈ 477 µM) | inactive
COc1cc(CC/C=C(\C=O)Cc2cc(OC)c3oc(-c4ccc5c(c4)OCO5)cc3c2)cc2cc(-c3ccc4c(c3)OCO4)oc12 | 25 µg/mL (≈ 39.6 µM) | inactive | 25 µg/mL (≈ 39.6 µM) | inactive

Further compounds by falling MIC [3], results first:

MIC [1] | MIC [2] | MIC [3] | MIC [4] | SMILES
inactive | inactive | 800 µg/mL (≈ 2360 µM) | inactive | COc1cc(CC/C=N/O)cc2cc(-c3ccc4c(c3)OCO4)oc12
inactive | inactive | 800 µg/mL (≈ 2340 µM) | inactive | COc1cc(CCCO)cc2c(N)c(-c3ccc4c(c3)OCO4)oc12
800 µg/mL (≈ 1920 µM) | 400 µg/mL (≈ 961 µM) | 400 µg/mL (≈ 961 µM) | 400 µg/mL (≈ 961 µM) | COc1c([N+](=O)[O-])c(CCCO)cc2c([N+](=O)[O-])c(-c3ccc4c(c3)OCO4)oc12
inactive | inactive | 200 µg/mL (≈ 524 µM) | inactive | CCN(CC)CCCc1cc(OC)c2oc(-c3ccc4c(c3)OCO4)cc2c1
inactive | inactive | 200 µg/mL (≈ 549 µM) | inactive | COc1cc(CC/C=C/C(C)=O)cc2cc(-c3ccc4c(c3)OCO4)oc12
inactive | 400 µg/mL (≈ 1010 µM) | 200 µg/mL (≈ 503 µM) | inactive | COc1cc(CC/C=N/NC(N)=S)cc2cc(-c3ccc4c(c3)OCO4)oc12
inactive | 400 µg/mL (≈ 902 µM) | 100 µg/mL (≈ 226 µM) | inactive | COc1cc(CC/C=N/OC(=O)c2ccccc2)cc2cc(-c3ccc4c(c3)OCO4)oc12
400 µg/mL (≈ 984 µM) | 400 µg/mL (≈ 984 µM) | 50 µg/mL (≈ 123 µM) | 400 µg/mL (≈ 984 µM) | COc1cc(CCCOS(=O)(=O)O)cc2cc(-c3ccc4c(c3)OCO4)oc12
200 µg/mL (≈ 588 µM) | 800 µg/mL (≈ 2350 µM) | 50 µg/mL (≈ 147 µM) | inactive | COc1cc(CCC(=O)O)cc2cc(-c3ccc4c(c3)OCO4)oc12 [EGONOIC ACID]
inactive | 400 µg/mL (≈ 1050 µM) | 25 µg/mL (≈ 65.6 µM) | inactive | COc1cc(CC/C=N/NC(N)=O)cc2cc(-c3ccc4c(c3)OCO4)oc12
inactive | inactive | 25 µg/mL (≈ 64.1 µM) | 800 µg/mL (≈ 2050 µM) | COc1cc(CCCCl)cc2c([N+](=O)[O-])c(-c3ccc4c(c3)OCO4)oc12
